Assay results taken from ChEMBL document CHEMBL2034960, “Bryonolic acid transcriptional control of anti-inflammatory and antioxidant genes in macrophages in vitro and in vivo” (J Nat Prod, 2012).
Activity calls are given as the source filed them. No cut-off for these calls is given here.

How the values were obtained:
RAW264.7 [1] = assay: Antiinflammatory activity in mouse RAW264.7 cells assessed as inhibition of LPS-induced nitric oxide production after 24 hrs by Griess method; assay type: functional, cell-based; details: RAW264.7, 24 h
[2] = Solubility of the compound in DMSO; assay type: physicochemical
RAW264.7 [3] = assay: Antiinflammatory activity in mouse RAW264.7 cells assessed as inhibition of LPS-induced iNOS protein expression at 50 uM after 24 hrs by immunoblot analysis relative to control; assay type: functional, cell-based
RAW264.7 [4] = assay: Antiinflammatory activity in mouse RAW264.7 cells assessed as inhibition of LPS-induced iNOS protein expression at 100 uM after 24 hrs by immunoblot analysis; assay type: functional, cell-based
RAW264.7 [5] = assay: Antiinflammatory activity in mouse RAW264.7 cells assessed as inhibition of LPS-induced iNOS […] expression at 50 uM after 24 hrs by immunoblot analysis; assay type: functional, cell-based
RAW264.7 [6] = assay: Antioxidant activity in LPS-stimulated mouse RAW264.7 cells assessed as induction of HO-1 protein expression after 24 hrs by immunoblot analysis; assay type: functional, cell-based
RAW264.7 [7] = assay: Antioxidant activity in LPS-stimulated mouse RAW264.7 cells assessed as induction of HO-1 protein expression at 50 uM after 24 hrs by immunoblot analysis; assay type: functional, cell-based
RAW264.7 [8] = assay: Antioxidant activity in LPS-stimulated mouse RAW264.7 cells assessed as induction of HO-1 protein expression at 100 uM after 24 hrs by immunoblot analysis; assay type: functional, cell-based
RAW264.7 [9] = assay: Antioxidant activity in LPS-stimulated mouse RAW264.7 cells assessed as induction of HO-1 mRNA expression at 50 uM after 24 hrs by RT-PCR analysis; assay type: functional, cell-based
RAW264.7 [10] = assay: Antioxidant activity in LPS-stimulated mouse RAW264.7 cells assessed as induction of HO-1 mRNA expression at 100 uM after 24 hrs by RT-PCR analysis; assay type: functional, cell-based
RAW264.7 [11] = assay: Antioxidant activity in mouse RAW264.7 cells assessed as induction of HO1 expression at 50 uM after 24 hrs by immunoblot analysis; assay type: functional, cell-based
RAW264.7 [12] = assay: Antioxidant activity in mouse RAW264.7 cells assessed as induction of HO1 expression at 100 uM after 24 hrs by immunoblot analysis; assay type: functional, cell-based
RAW264.7 [13] = assay: Antioxidant activity in mouse RAW264.7 cells assessed as induction of HO1 expression at 100 uM after 6 hrs by immunoblot analysis; assay type: functional, cell-based
RAW264.7 [14] = assay: Antioxidant activity in mouse RAW264.7 cells assessed as induction of HO1 expression at 100 uM after 48 hrs by immunoblot analysis; assay type: functional, cell-based
RAW264.7 [15] = assay: Antioxidant activity in mouse RAW264.7 cells assessed as induction of HO1 expression at 100 uM after 72 hrs by immunoblot analysis; assay type: functional, cell-based
RAW264.7 [16] = assay: Antioxidant activity in mouse RAW264.7 cells assessed as induction of HO1 expression at 100 uM after 66 hrs by immunoblot analysis; assay type: functional, cell-based
RAW264.7 [17] = assay: Antioxidant activity in LPS-stimulated mouse RAW264.7 cells assessed as induction of HO-1 mRNA expression at 100 uM after 4 hrs by RT-PCR analysis relative to control; assay type: functional
RAW264.7 [18] = assay: Antioxidant activity in LPS-stimulated mouse RAW264.7 cells assessed as induction of HO-1 mRNA expression at 100 uM after 20 hrs by RT-PCR analysis relative to control; assay type: functional
RAW264.7 [19] = assay: Induction of Nrf2 mRNA expression in mouse RAW264.7 cells at 100 uM after 20 hrs by quantitative RT-PCR analysis relative to control; assay type: functional
[20] = target: T1, Nuclear factor erythroid 2-related factor 2 (Mus musculus) (UniProt Q60795); assay: Induction of Nrf2-mediated NQO1 mRNA expression in mouse RAW264.7 cells at 100 uM after 20 hrs by quantitative RT-PCR analysis relative to control; assay type: cell-based
T1 sequence (whole entry): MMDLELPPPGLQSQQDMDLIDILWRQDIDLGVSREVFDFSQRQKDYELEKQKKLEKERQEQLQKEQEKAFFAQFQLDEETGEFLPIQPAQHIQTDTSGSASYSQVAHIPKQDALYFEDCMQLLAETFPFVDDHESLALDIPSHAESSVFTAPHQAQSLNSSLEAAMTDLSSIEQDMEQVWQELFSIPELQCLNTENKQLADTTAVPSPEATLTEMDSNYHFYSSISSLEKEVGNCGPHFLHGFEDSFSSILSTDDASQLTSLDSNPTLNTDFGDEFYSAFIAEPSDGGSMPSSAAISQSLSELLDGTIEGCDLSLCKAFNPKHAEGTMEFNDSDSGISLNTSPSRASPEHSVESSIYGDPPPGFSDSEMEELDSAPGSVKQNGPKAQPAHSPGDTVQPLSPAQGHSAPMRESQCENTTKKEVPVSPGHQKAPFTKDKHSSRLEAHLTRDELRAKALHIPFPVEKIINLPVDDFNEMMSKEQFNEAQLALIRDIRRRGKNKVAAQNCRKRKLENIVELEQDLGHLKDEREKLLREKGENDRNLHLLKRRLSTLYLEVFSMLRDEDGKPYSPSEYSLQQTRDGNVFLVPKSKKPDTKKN
In short: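 RAW 264.7 cells (DMEM, 10% FBS, 37°C, 5% CO2) exposed to 100 μM compound for a series of time points without stated LPS activation. Total RNA isolated, converted to cDNA, and NQO1 quantified by TaqMan real-time RT-PCR using mouse-specific assays. Fold change versus control derived by the ΔΔCt relative quantification method (40 cycles, 95/60 °C).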

[21] = target: T1, Nuclear factor erythroid 2-related factor 2 (Mus musculus); assay: Induction of Nrf2-mediated CAT mRNA expression in mouse RAW264.7 cells at 100 uM after 16 hrs by quantitative RT-PCR analysis relative to control; assay type: cell-based
[22] = target: T1, Nuclear factor erythroid 2-related factor 2 (Mus musculus); assay: Induction of Nrf2-mediated CAT mRNA expression in mouse RAW264.7 cells at 100 uM after 20 hrs by quantitative RT-PCR analysis relative to control; assay type: cell-based
[23] = target: T1, Nuclear factor erythroid 2-related factor 2 (Mus musculus); assay: Induction of Nrf2-mediated GCLC mRNA expression in mouse RAW264.7 cells at 100 uM after 20 hrs by quantitative RT-PCR analysis relative to control; assay type: cell-based
[24] = target: T1, Nuclear factor erythroid 2-related factor 2 (Mus musculus); assay: Induction of Nrf2-mediated GCLC mRNA expression in mouse RAW264.7 cells at 100 uM after 24 hrs by quantitative RT-PCR analysis relative to control; assay type: cell-based
[25] = target: T1, Nuclear factor erythroid 2-related factor 2 (Mus musculus); assay: Induction of Nrf2-mediated GR mRNA expression in mouse RAW264.7 cells at 100 uM after 20 hrs by quantitative RT-PCR analysis relative to control; assay type: cell-based

With `CC1(C)[C@@H](O)CC[C@]2(C)C3=C(CC[C@@H]12)[C@@]1(C)CC[C@@]2(C)CC[C@@](C)(C(=O)O)C[C@H]2[C@]1(C)CC3` [BRYONOLIC ACID] the IC50 (RAW264.7 [1]) was 53.3 µM, the solubility [2] was “soluble” and the Activity (RAW264.7 [3]) was “Active”. The Activity (RAW264.7 [4]) was “Active”, the Activity (RAW264.7 [5]) was “Active” and the Activity (RAW264.7 [6]) was “Dose-dependent effect”. For the same compound, the Activity (RAW264.7 [7]) was “Active”, the Activity (RAW264.7 [8]) was “Active” and the Activity (RAW264.7 [9]) was “Active”. The Activity (RAW264.7 [10]) was “Active”, the Activity (RAW264.7 [11]) was “Active” and the Activity (RAW264.7 [12]) was “Active”. The Activity (RAW264.7 [13]) was “Active”, the Activity (RAW264.7 [14]) was “Active” and the Activity (RAW264.7 [15]) was “inactive”. For the same compound, the Activity (RAW264.7 [16]) was “inactive”, the “fold change (FC)” value (RAW264.7 [17]) was 4.1 and the “fold change (FC)” value (RAW264.7 [18]) was 11.3. The “fold change (FC)” value (RAW264.7 [19]) was 1.8, the fold change (FC) [20] was 11.7 and the fold change (FC) [21] was 1.7. The fold change (FC) [22] was 3.5, the fold change (FC) [23] was 1.8 and the Activity [24] was “inactive”. For the same compound, the fold change (FC) [25] was 1.5.
